Assay results gathered from unrelated publications.
Cell line: HOP-92
Effect on: cell growth or viability

With `COc1ccc(C(=O)/C=C/c2cccnc2)cc1S(N)(=O)=O` the inhibition was 44% (SRB; 10 µM).
With `COc1ccc(-c2ccc(-c3ccc(C(=N)N)nc3)s2)cc1` the GI50 was 1500 nM (SRB).
`CCCc1n(Cc2ccc3ccccc3n2)cc[n+]1Cc1ccc2ccccc2n1` has a TGI of 3230 nM (SRB).
The GI50 of `COc1ccc(-c2ccc(-c3ccc(C(=N)N)nc3)s2)cc1Cl` is reported as 1630 nM (SRB).
With `COc1ccc(C(=O)/C=C/c2cccc(Br)c2)cc1S(N)(=O)=O` the GI50 was 1800 nM (SRB; 48 h).
`O=C1Nc2ccccc2C1=NNc1nnc2n1N=C(c1ccccc1)CS2` gave an inhibition of 36% (SRB; 10 µM).
`CCCCc1n(Cc2ccc3ccccc3n2)cc[n+]1Cc1ccc2ccccc2n1` gave a TGI of 3360 nM (SRB).
`O=C1NC(=NCc2cccs2)S/C1=C\c1ccc2ncccc2c1` has an IC50 of 6040 nM.
`CCc1n(Cc2ccc3ccccc3n2)cc[n+]1Cc1ccc2ccccc2c1` has a TGI of 671 nM (SRB).
The GI50 of `COc1cccc(Oc2ccccc2NC(=O)CNC(=O)c2cccc3ccccc23)c1` is reported as 204 nM (SRB; 48 h).
`O=C1NCCc2[nH]c(-c3ccncc3)cc21` has an IC50 of 6400 nM.
